This passage reports GI50 results from ChEMBL document CHEMBL4715715, “Synthesis and biological evaluation of arylcinnamide linked combretastatin-A4 hybrids as tubulin polymerization inhibitors and apoptosis inducing agents” (Bioorg Med Chem Lett, 2016).

Bounds are passed on as bounds.

The first assay relates to HOP-62. The assay is described as follows: Antiproliferative activity against human HOP-62 cells assessed as cell growth inhibition measured after 48 hrs by SRB assay. The format is functional. The method, boiled down: (§1)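 Sulforhodamine B (SRB) cell-staining assay across a panel of human cancer lines. Growth inhibition is reported as GI50.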
A word on the GI50: it is the concentration that inhibits growth by half. Consider `COc1cc(/C=C/C(=O)Nc2c(/C=C\c3cc(OC)c(OC)c(OC)c3)ccc(OC)c2O)ccc1O`, for which the GI50 came to 79 nM.

Turning to `COc1ccc(/C=C\c2cc(OC)c(OC)c(OC)c2)c(NC(=O)/C=C/c2cc(OC)c(OC)c(OC)c2)c1O`, the concentration for 50% growth inhibition (GI50) was 24800 nM.

As for `C#CCOc1cccc(/C=C/C(=O)Nc2c(/C=C\c3cc(OC)c(OC)c(OC)c3)ccc(OC)c2O)c1`, the GI50 is greater than 100000 nM.

For `C=CCOc1cccc(/C=C/C(=O)Nc2c(/C=C\c3cc(OC)c(OC)c(OC)c3)ccc(OC)c2O)c1`, the GI50 was 60 nM.

Take `COc1cccc(/C=C/C(=O)Nc2c(/C=C\c3cc(OC)c(OC)c(OC)c3)ccc(OC)c2O)c1`: the GI50 was 65400 nM.

Consider `COc1ccc(/C=C\c2cc(OC)c(OC)c(OC)c2)c(NC(=O)/C=C/c2cccc(O)c2)c1O`, for which the GI50 is 82 nM.

For `COc1ccc(/C=C/C(=O)Nc2c(/C=C\c3cc(OC)c(OC)c(OC)c3)ccc(OC)c2O)cc1O`, the GI50 amounted to 17100 nM.

A further assay relates to DU-145. The assay is described as follows: Antiproliferative activity against human DU-145 cells assessed as cell growth inhibition measured after 48 hrs by SRB assay. The format is functional. The method, boiled down:
as §1
(In general: The SRB assay estimates cell density from bound dye.)
`COc1cc(/C=C/C(=O)Nc2c(/C=C\c3cc(OC)c(OC)c(OC)c3)ccc(OC)c2O)ccc1O`: the GI50 was 72 nM.

Turning to `COc1ccc(/C=C\c2cc(OC)c(OC)c(OC)c2)c(NC(=O)/C=C/c2cc(OC)c(OC)c(OC)c2)c1O`, the GI50 worked out at 95 nM.

For the molecule `C#CCOc1cccc(/C=C/C(=O)Nc2c(/C=C\c3cc(OC)c(OC)c(OC)c3)ccc(OC)c2O)c1`, the GI50 was 96400 nM.

As to `C=CCOc1cccc(/C=C/C(=O)Nc2c(/C=C\c3cc(OC)c(OC)c(OC)c3)ccc(OC)c2O)c1`, the GI50 came out at 85 nM.

On to `COc1cccc(/C=C/C(=O)Nc2c(/C=C\c3cc(OC)c(OC)c(OC)c3)ccc(OC)c2O)c1`, for which the 50% growth inhibitory concentration (GI50) is greater than 100000 nM.

With `COc1ccc(/C=C\c2cc(OC)c(OC)c(OC)c2)c(NC(=O)/C=C/c2cccc(O)c2)c1O`, the GI50 was 70 nM.

For `COc1ccc(/C=C/C(=O)Nc2c(/C=C\c3cc(OC)c(OC)c(OC)c3)ccc(OC)c2O)cc1O`, the concentration for 50% growth inhibition (GI50) worked out at 117 nM.

The subject of another assay is K562. The assay is described as follows: Antiproliferative activity against human K562 cells assessed as cell growth inhibition measured after 48 hrs by SRB assay. The format is functional. A digest of the protocol:
as §1
As to `COc1cc(/C=C/C(=O)Nc2c(/C=C\c3cc(OC)c(OC)c(OC)c3)ccc(OC)c2O)ccc1O`, the GI50 was 93 nM.

On to `COc1ccc(/C=C\c2cc(OC)c(OC)c(OC)c2)c(NC(=O)/C=C/c2cc(OC)c(OC)c(OC)c2)c1O`, for which the GI50 was found to be 28000 nM.

Take `C#CCOc1cccc(/C=C/C(=O)Nc2c(/C=C\c3cc(OC)c(OC)c(OC)c3)ccc(OC)c2O)c1`: the GI50 was greater than 100000 nM.

With `C=CCOc1cccc(/C=C/C(=O)Nc2c(/C=C\c3cc(OC)c(OC)c(OC)c3)ccc(OC)c2O)c1`, the GI50 was 91 nM.

With `COc1cccc(/C=C/C(=O)Nc2c(/C=C\c3cc(OC)c(OC)c(OC)c3)ccc(OC)c2O)c1`, the 50% growth inhibitory concentration (GI50) worked out at 98 nM.

As to `COc1ccc(/C=C\c2cc(OC)c(OC)c(OC)c2)c(NC(=O)/C=C/c2cccc(O)c2)c1O`, the GI50 was 94 nM.

As for `COc1ccc(/C=C/C(=O)Nc2c(/C=C\c3cc(OC)c(OC)c(OC)c3)ccc(OC)c2O)cc1O`, the GI50 amounted to 23700 nM.

The test system of a further assay is COLO 205. The assay is described as follows: Antiproliferative activity against human COLO 205 cells assessed as cell growth inhibition measured after 48 hrs by SRB assay. The format is functional. The method, boiled down:
as §1
Turning to `COc1cc(/C=C/C(=O)Nc2c(/C=C\c3cc(OC)c(OC)c(OC)c3)ccc(OC)c2O)ccc1O`, the GI50 worked out at 98 nM.

Consider `COc1ccc(/C=C\c2cc(OC)c(OC)c(OC)c2)c(NC(=O)/C=C/c2cc(OC)c(OC)c(OC)c2)c1O`, for which the 50% growth inhibitory concentration (GI50) came to 76000 nM.

Turning to `C#CCOc1cccc(/C=C/C(=O)Nc2c(/C=C\c3cc(OC)c(OC)c(OC)c3)ccc(OC)c2O)c1`, the GI50 is greater than 100000 nM.

As to `C=CCOc1cccc(/C=C/C(=O)Nc2c(/C=C\c3cc(OC)c(OC)c(OC)c3)ccc(OC)c2O)c1`, the GI50 was 18000 nM.

With `COc1cccc(/C=C/C(=O)Nc2c(/C=C\c3cc(OC)c(OC)c(OC)c3)ccc(OC)c2O)c1`, the concentration for 50% growth inhibition (GI50) is greater than 100000 nM.

For the molecule `COc1ccc(/C=C\c2cc(OC)c(OC)c(OC)c2)c(NC(=O)/C=C/c2cccc(O)c2)c1O`, the 50% growth inhibitory concentration (GI50) stood at 13400 nM.

For the molecule `COc1ccc(/C=C/C(=O)Nc2c(/C=C\c3cc(OC)c(OC)c(OC)c3)ccc(OC)c2O)cc1O`, the GI50 is greater than 100000 nM.

In the next assay the test system is HeLa. The assay is described as follows: Antiproliferative activity against human HeLa cells assessed as cell growth inhibition measured after 48 hrs by SRB assay. The format is functional. A digest of the protocol:
as §1
Turning to `COc1cc(/C=C/C(=O)Nc2c(/C=C\c3cc(OC)c(OC)c(OC)c3)ccc(OC)c2O)ccc1O`, the concentration for 50% growth inhibition (GI50) stood at 90 nM.

Take `COc1ccc(/C=C\c2cc(OC)c(OC)c(OC)c2)c(NC(=O)/C=C/c2cc(OC)c(OC)c(OC)c2)c1O`: the GI50 worked out at 14900 nM.

For `C#CCOc1cccc(/C=C/C(=O)Nc2c(/C=C\c3cc(OC)c(OC)c(OC)c3)ccc(OC)c2O)c1`, the GI50 was greater than 100000 nM.

For `C=CCOc1cccc(/C=C/C(=O)Nc2c(/C=C\c3cc(OC)c(OC)c(OC)c3)ccc(OC)c2O)c1`, the GI50 was found to be 78.7 nM.

For the molecule `COc1cccc(/C=C/C(=O)Nc2c(/C=C\c3cc(OC)c(OC)c(OC)c3)ccc(OC)c2O)c1`, the GI50 came to 18100 nM.

Regarding `COc1ccc(/C=C\c2cc(OC)c(OC)c(OC)c2)c(NC(=O)/C=C/c2cccc(O)c2)c1O`, the GI50 was found to be 94.9 nM.

For `COc1ccc(/C=C/C(=O)Nc2c(/C=C\c3cc(OC)c(OC)c(OC)c3)ccc(OC)c2O)cc1O`, the GI50 worked out at 15900 nM.

A further assay relates to SK-OV-3. Nature of the assay: Antiproliferative activity against human SK-OV-3 cells assessed as cell growth inhibition measured after 48 hrs by SRB assay. Type of assay: functional. The method, boiled down:
as §1
For the molecule `COc1cc(/C=C/C(=O)Nc2c(/C=C\c3cc(OC)c(OC)c(OC)c3)ccc(OC)c2O)ccc1O`, the GI50 was found to be 96 nM.

As to `COc1ccc(/C=C\c2cc(OC)c(OC)c(OC)c2)c(NC(=O)/C=C/c2cc(OC)c(OC)c(OC)c2)c1O`, the GI50 was 20900 nM.

Regarding `C#CCOc1cccc(/C=C/C(=O)Nc2c(/C=C\c3cc(OC)c(OC)c(OC)c3)ccc(OC)c2O)c1`, the GI50 is greater than 100000 nM.

`C=CCOc1cccc(/C=C/C(=O)Nc2c(/C=C\c3cc(OC)c(OC)c(OC)c3)ccc(OC)c2O)c1`: the GI50 is 82 nM.

`COc1cccc(/C=C/C(=O)Nc2c(/C=C\c3cc(OC)c(OC)c(OC)c3)ccc(OC)c2O)c1`: the GI50 worked out at 17600 nM.

As for `COc1ccc(/C=C\c2cc(OC)c(OC)c(OC)c2)c(NC(=O)/C=C/c2cccc(O)c2)c1O`, the concentration for 50% growth inhibition (GI50) was found to be 97 nM.

Take `COc1ccc(/C=C/C(=O)Nc2c(/C=C\c3cc(OC)c(OC)c(OC)c3)ccc(OC)c2O)cc1O`: the GI50 worked out at 1800 nM.

The test system of another assay is MCF7. Nature of the assay: Antiproliferative activity against human MCF7 cells assessed as cell growth inhibition measured after 48 hrs by SRB assay. The format is functional. The method, boiled down:
as §1
On to `COc1cc(/C=C/C(=O)Nc2c(/C=C\c3cc(OC)c(OC)c(OC)c3)ccc(OC)c2O)ccc1O`, for which the concentration for 50% growth inhibition (GI50) was 60 nM.

For `COc1ccc(/C=C\c2cc(OC)c(OC)c(OC)c2)c(NC(=O)/C=C/c2cc(OC)c(OC)c(OC)c2)c1O`, the 50% growth inhibitory concentration (GI50) turned out to be 79 nM.

Turning to `C#CCOc1cccc(/C=C/C(=O)Nc2c(/C=C\c3cc(OC)c(OC)c(OC)c3)ccc(OC)c2O)c1`, the GI50 was determined as 11600 nM.

For `C=CCOc1cccc(/C=C/C(=O)Nc2c(/C=C\c3cc(OC)c(OC)c(OC)c3)ccc(OC)c2O)c1`, the GI50 amounted to 83 nM.

As for `COc1cccc(/C=C/C(=O)Nc2c(/C=C\c3cc(OC)c(OC)c(OC)c3)ccc(OC)c2O)c1`, the GI50 was 59500 nM.

Turning to `COc1ccc(/C=C\c2cc(OC)c(OC)c(OC)c2)c(NC(=O)/C=C/c2cccc(O)c2)c1O`, the GI50 was 63 nM.

With `COc1ccc(/C=C/C(=O)Nc2c(/C=C\c3cc(OC)c(OC)c(OC)c3)ccc(OC)c2O)cc1O`, the GI50 stood at 95 nM.

The next assay has as its system MIA PaCa-2. The assay is described as follows: Antiproliferative activity against human MIA Paca-2 cells assessed as cell growth inhibition measured after 48 hrs by SRB assay. The format is functional. The method, boiled down: as §1
`COc1cc(/C=C/C(=O)Nc2c(/C=C\c3cc(OC)c(OC)c(OC)c3)ccc(OC)c2O)ccc1O`: the GI50 worked out at 98 nM.

As for `COc1ccc(/C=C\c2cc(OC)c(OC)c(OC)c2)c(NC(=O)/C=C/c2cc(OC)c(OC)c(OC)c2)c1O`, the GI50 is 64500 nM.

Take `C#CCOc1cccc(/C=C/C(=O)Nc2c(/C=C\c3cc(OC)c(OC)c(OC)c3)ccc(OC)c2O)c1`: the GI50 was greater than 100000 nM.

Consider `C=CCOc1cccc(/C=C/C(=O)Nc2c(/C=C\c3cc(OC)c(OC)c(OC)c3)ccc(OC)c2O)c1`, for which the GI50 was 98 nM.

With `COc1cccc(/C=C/C(=O)Nc2c(/C=C\c3cc(OC)c(OC)c(OC)c3)ccc(OC)c2O)c1`, the GI50 turned out to be 93900 nM.

For `COc1ccc(/C=C\c2cc(OC)c(OC)c(OC)c2)c(NC(=O)/C=C/c2cccc(O)c2)c1O`, the GI50 worked out at 98 nM.

Regarding `COc1ccc(/C=C/C(=O)Nc2c(/C=C\c3cc(OC)c(OC)c(OC)c3)ccc(OC)c2O)cc1O`, the GI50 was found to be 46300 nM.
